Measured values as given in ChEMBL document CHEMBL3244283, “Synthesis and biological activity of potential antimetabolites” (1977).
≈ marks a conversion by molar mass, not a printed value. Calls of active or inactive are those of the source. The rule behind the calls is not given here.

How the values were obtained:
L1210 = assay: Antitumor activity against mouse L1210 cells allografted in BDF1 mouse; assay type: functional, cell-based
Outline: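 Run through the NCI routine preliminary in vivo screen (2LE system). L1210 lymphoid leukemia was carried in BDF1 host mice.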

[1] = Cytotoxicity against human NCI-[…] cells assessed as growth inhibition; assay type: functional
Outline: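 Run through the NCI routine preliminary in vitro cell-culture screen (9KB system) on human epidermoid carcinoma of the nasopharynx. ED50 is the concentration giving 50% growth inhibition relative to untreated controls.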

Escherichia coli [2] = assay: Irreversible inhibition of Escherichia coli aspartate transcarbamylase in presence of aspartate
Escherichia coli [3] = assay: Irreversible inhibition of Escherichia coli aspartate transcarbamylase in absence of aspartate
Escherichia coli [4] = assay: Inhibition of Escherichia coli aspartate transcarbamylase assessed as interaction between aspartate and carbamyl phosphate at 66 mM relative to control
Outline: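 E. coli aspartate transcarbamylase (0.1 per ml) catalysed the reaction of 5 mM aspartate with 4 mM carbamyl phosphate. Test agent was present at 66 mM, and phosphate at the same concentration served as a comparison. Enzyme activity was read colorimetrically. Inhibition is expressed as a percentage relative to the uninhibited reaction.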

NC(Cc1ccccc1)C(=O)CCl (stereo not drawn)
Activity (L1210): inactive | ED50 [1]: 4 µg/mL (≈ 20.2 µM)

NCCCCC(N)C(=O)CCl (stereo not drawn)
Activity (L1210): inactive | ED50 [1]: 2.7 µg/mL (≈ 15.1 µM)

CC(C)CC(N)C(=O)CCl (stereo not drawn)
Activity (L1210): inactive | ED50 [1]: 7.6 µg/mL (≈ 46.4 µM)

O=C(CCl)NP(=O)([O-])[O-].[Li+].[Li+]
Activity (L1210): inactive | inhibition (Escherichia coli [2]): inactive | inhibition (Escherichia coli [3]): inactive | ED50 [1]: 2.5 µg/mL | inhibition (Escherichia coli [4]): 60%

NC(Cc1ccc(O)cc1)C(=O)CCl (stereo not drawn)
Activity (L1210): inactive | ED50 [1]: 2.1 µg/mL (≈ 9.83 µM)
